Data reported in ChEMBL document CHEMBL4699512, “Synthesis of non-nucleoside anti-viral cyclopropylcarboxacyl hydrazones and initial anti-HSV-1 structure-activity relationship studies” (Bioorg Med Chem Lett, 2020).
Active and inactive are the calls of the source. The rule behind the calls is not given here.

Tests used:
Human alphaherpesvirus 1 [1] = experiment: Antiviral activity against recombinant EGFP/RFP expressing Herpes simplex virus 1 KOS infected in iPSC-neurons assessed as decrease in proportion of fluorescent cells compound added 2 hr post infection incubated for 48 hrs by flow cytometry analysis; format: functional, organism-based; conditions: Induced pluripotent stem cell-derived neuron
Method in brief: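 iPSC-derived neurons infected with recombinant HSV-1 derived from strain KOS, expressing EGFP from the early ICP0 promoter and monomeric RFP from the glycoprotein C promoter. Infection was scored as the proportion of fluorescent cells. Controls were uninfected cells, virus alone, and virus with acyclovir as positive control. The protocol follows the group's earlier procedure.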

Human alphaherpesvirus 1 [2] = experiment: Antiviral activity against Herpes simplex virus 1 infected in neuronal progenitor cells assessed as decrease in fluorescent cells; format: functional, organism-based; conditions: Human alphaherpesvirus 1, Neuronal cell line
Human alphaherpesvirus 1 [3] = experiment: Potency index, ratio of acyclovir IC50 to compound IC50 for antiviral activity against HSV-1 infected in neuronal progenitor cells; format: functional, Neuronal cell line
Neuronal cell line = experiment: Cytotoxicity against human neuronal progenitor cells assessed as cell viability at 25 uM; format: cell-based

Row | SMILES | Activity (Human alphaherpesvirus 1 [1]) | other results
1 | COc1cc(/C=N/NC(=O)C2CC2(c2ccccc2)c2ccccc2)cc(OC)c1OC (stereo unspecified) | Active | –
2 | O=C(N/N=C/c1ccc(Br)cc1)C1CC1(c1ccccc1)c1ccccc1 (stereo unspecified) | inactive | –
3 | O=C(N/N=C/C1CCCCC1)C1CC1(c1ccccc1)c1ccccc1 (stereo unspecified) | Active | –
4 | O=C(N/N=C/c1ccc2c(c1)OCO2)C1CC1(c1ccccc1)c1ccccc1 (stereo unspecified) | Active | –
5 | O=C(N/N=C/c1cccs1)C1CC1(c1ccccc1)c1ccccc1 (stereo unspecified) | Active | –
6 | O=C(N/N=C/c1ccccn1)C1CC1(c1ccccc1)c1ccccc1 (stereo unspecified) | Active | –
7 | O=C(N/N=C/c1c[nH]c2ccccc12)C1CC1(c1ccccc1)c1ccccc1 (stereo unspecified) | Active | –
8 | O=C(N/N=C/c1ccc[nH]1)C1CC1(c1ccccc1)c1ccccc1 (stereo unspecified) | Active | –
9 | O=C(N/N=C/c1ncc[nH]1)C1CC1(c1ccccc1)c1ccccc1 (stereo unspecified) | inactive | –
10 | O=C(N/N=C/c1ccc(F)cc1F)C1CC1(c1ccccc1)c1ccccc1 (stereo unspecified) | inactive | –
11 | COc1cc(/C=N/NC(=O)C2CC2(c2ccccc2)c2ccccc2)ccc1O (stereo unspecified) | inactive | –
12 | O=C(N/N=C/c1ccc(Br)o1)C1CC1(c1ccccc1)c1ccccc1 (stereo unspecified) | inactive | –
13 | O=C(N/N=C1/CCCc2ccccc21)C1CC1(c1ccccc1)c1ccccc1 (stereo unspecified) | inactive | –
14 | O=C(N/N=C/c1ccccn1)C1CC1(c1ccc(OC(F)(F)F)cc1)c1ccc(OC(F)(F)F)cc1 (stereo unspecified) | Active | –
15 | O=C(N/N=C/c1ccccc1Cl)C1CC1(c1ccccc1)c1ccccc1 (stereo unspecified) | Active | –
16 | Nc1nc2c(ncn2COCCO)c(=O)[nH]1 [ACYCLOVIR] | Active | IC50 (Human alphaherpesvirus 1 [2]): 27.4 µM
17 | CN(C)c1ccc(/C=N/NC(=O)C2CC2(c2ccccc2)c2ccccc2)cc1 (stereo unspecified) | inactive | –
18 | O=C(N/N=C/c1ccc([N+](=O)[O-])cc1)C1CC1(c1ccccc1)c1ccccc1 (stereo unspecified) | inactive | –
19 | O=C(N/N=C/c1cccnc1)C1CC1(c1ccccc1)c1ccccc1 (stereo unspecified) | inactive | –
20 | O=C(N/N=C/c1ccc[nH]1)C1CC1(c1ccc(OC(F)(F)F)cc1)c1ccc(OC(F)(F)F)cc1 (stereo unspecified) | Active | Ratio IC50 (Human alphaherpesvirus 1 [3]): 2; Activity (Neuronal cell line): Non-Toxic; IC50 (Human alphaherpesvirus 1 [2]): 14.1 µM
21 | O=C(N/N=C/c1ccco1)C1CC1(c1ccccc1)c1ccccc1 (stereo unspecified) | Active | –
22 | O=C(N/N=C/c1c[nH]cn1)C1CC1(c1ccccc1)c1ccccc1 (stereo unspecified) | inactive | –
